Data from the M2OR odorant receptor database.

Columns and labels:
Settings in all cases: stereoisomer not certain
[1] = target: OR52E1 (Homo sapiens) (UniProt Q8NGJ3)
Method in brief: (§1)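 Transient luciferase assays in mammalian cell lines were common, though methods varied by source. The values come from published papers and their supplementary material, with extra details from the original authors when needed. Responsive refers to a measured signal the original authors judged statistically different from baseline, and non-responsive (inactive) to the remainder.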

[2] = target: OR52E2 (Homo sapiens) (UniProt Q8NGJ4)
Sequence of OR52E2 (Homo sapiens) (Q8NGJ4 whole entry): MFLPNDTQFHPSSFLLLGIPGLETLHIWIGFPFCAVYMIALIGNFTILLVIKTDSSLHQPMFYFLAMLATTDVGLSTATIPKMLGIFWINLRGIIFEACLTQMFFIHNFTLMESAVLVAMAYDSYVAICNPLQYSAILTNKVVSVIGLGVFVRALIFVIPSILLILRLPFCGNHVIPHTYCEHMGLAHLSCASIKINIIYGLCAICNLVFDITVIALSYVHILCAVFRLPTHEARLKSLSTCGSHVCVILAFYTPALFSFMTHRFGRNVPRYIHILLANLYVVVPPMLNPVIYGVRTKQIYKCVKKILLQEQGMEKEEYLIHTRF
Method in brief: as §1

[3] = target: OR52E4 (Homo sapiens) (UniProt Q8NGH9)
Sequence of OR52E4 (Homo sapiens) (Q8NGH9 whole entry): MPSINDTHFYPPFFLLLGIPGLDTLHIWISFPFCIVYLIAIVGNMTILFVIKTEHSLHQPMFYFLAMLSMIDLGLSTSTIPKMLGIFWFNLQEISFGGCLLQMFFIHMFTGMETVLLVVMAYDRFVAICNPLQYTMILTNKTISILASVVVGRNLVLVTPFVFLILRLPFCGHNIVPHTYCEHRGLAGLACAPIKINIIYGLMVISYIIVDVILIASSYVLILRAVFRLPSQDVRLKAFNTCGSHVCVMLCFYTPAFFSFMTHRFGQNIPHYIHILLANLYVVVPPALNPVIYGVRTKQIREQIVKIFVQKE
Method in brief: as §1

[4] = target: OR52E5 (Homo sapiens) (UniProt Q8NH55)
Sequence of OR52E5 (Homo sapiens) (Q8NH55 whole entry): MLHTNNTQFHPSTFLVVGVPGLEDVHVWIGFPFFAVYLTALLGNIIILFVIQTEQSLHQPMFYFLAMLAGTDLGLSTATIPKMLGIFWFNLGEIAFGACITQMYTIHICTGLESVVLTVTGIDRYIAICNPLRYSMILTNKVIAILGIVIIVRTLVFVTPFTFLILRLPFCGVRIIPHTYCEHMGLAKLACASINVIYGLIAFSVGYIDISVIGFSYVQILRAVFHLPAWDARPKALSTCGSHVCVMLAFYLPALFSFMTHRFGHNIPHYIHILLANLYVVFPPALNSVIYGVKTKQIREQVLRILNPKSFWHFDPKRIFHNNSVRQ
Method in brief: as §1

[5] = target: OR52E6 (Homo sapiens) (UniProt Q96RD3)
Sequence of OR52E6 (Homo sapiens) (Q96RD3 whole entry): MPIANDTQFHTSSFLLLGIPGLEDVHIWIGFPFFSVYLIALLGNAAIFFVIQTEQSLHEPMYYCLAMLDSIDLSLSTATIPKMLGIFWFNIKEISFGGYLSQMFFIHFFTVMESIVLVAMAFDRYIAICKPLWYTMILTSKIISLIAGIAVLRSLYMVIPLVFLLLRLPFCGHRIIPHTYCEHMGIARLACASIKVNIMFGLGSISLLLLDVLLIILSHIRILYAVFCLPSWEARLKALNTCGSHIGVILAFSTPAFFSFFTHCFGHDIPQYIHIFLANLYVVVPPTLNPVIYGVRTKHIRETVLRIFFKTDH
Method in brief: as §1

[6] = target: OR52I1 (Homo sapiens) (UniProt Q8NGK6)
Sequence of OR52I1 (Homo sapiens) (Q8NGK6 whole entry): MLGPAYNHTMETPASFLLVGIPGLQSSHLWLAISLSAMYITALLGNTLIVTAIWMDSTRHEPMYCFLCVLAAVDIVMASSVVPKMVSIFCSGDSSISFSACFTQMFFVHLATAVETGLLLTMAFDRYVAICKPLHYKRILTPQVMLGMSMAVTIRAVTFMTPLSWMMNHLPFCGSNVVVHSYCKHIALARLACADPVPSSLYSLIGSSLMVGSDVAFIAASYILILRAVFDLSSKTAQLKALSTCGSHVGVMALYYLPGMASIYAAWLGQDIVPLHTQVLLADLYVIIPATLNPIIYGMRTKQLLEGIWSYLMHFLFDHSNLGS
Method in brief: as §1

[7] = target: OR52I2 (Homo sapiens) (UniProt Q8NH67)
Sequence of OR52I2 (Homo sapiens) (Q8NH67 whole entry): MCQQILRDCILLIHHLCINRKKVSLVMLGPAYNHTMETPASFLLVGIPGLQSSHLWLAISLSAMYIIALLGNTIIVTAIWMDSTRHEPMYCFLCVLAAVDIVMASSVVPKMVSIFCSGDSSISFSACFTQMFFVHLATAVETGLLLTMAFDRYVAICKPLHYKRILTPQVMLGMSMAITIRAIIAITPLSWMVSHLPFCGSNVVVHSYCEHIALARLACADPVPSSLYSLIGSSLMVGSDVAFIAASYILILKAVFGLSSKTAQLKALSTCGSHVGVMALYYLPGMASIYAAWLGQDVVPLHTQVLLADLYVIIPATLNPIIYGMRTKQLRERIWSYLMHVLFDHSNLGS
Method in brief: as §1

[8] = target: OR52J3 (Homo sapiens) (UniProt Q8NH60)
Sequence of OR52J3 (Homo sapiens) (Q8NH60 whole entry): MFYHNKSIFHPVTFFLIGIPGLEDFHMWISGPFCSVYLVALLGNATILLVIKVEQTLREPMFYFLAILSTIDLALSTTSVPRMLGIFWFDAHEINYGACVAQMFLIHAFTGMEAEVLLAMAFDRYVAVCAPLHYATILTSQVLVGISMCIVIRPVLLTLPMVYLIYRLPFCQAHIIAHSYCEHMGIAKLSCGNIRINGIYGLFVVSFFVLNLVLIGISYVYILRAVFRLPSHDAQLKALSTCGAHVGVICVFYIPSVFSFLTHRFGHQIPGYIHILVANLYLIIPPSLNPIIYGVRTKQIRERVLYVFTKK
Method in brief: as §1

[9] = target: OR52K1 (Homo sapiens) (UniProt Q8NGK4)
Sequence of OR52K1 (Homo sapiens) (Q8NGK4 whole entry): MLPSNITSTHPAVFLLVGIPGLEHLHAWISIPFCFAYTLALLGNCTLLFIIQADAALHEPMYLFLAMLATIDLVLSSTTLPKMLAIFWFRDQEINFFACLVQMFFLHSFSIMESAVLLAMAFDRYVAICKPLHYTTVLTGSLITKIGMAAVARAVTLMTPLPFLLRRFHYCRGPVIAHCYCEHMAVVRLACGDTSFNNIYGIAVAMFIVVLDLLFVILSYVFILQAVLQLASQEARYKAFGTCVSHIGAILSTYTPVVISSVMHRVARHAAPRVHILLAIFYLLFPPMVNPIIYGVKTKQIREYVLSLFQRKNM
Method in brief: as §1

Measured: odorant receptor agonist call;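 also: active if original authors judged signal statistically different from baseline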

Sequence of OR52E1 (Homo sapiens) (Q8NGJ3 whole entry): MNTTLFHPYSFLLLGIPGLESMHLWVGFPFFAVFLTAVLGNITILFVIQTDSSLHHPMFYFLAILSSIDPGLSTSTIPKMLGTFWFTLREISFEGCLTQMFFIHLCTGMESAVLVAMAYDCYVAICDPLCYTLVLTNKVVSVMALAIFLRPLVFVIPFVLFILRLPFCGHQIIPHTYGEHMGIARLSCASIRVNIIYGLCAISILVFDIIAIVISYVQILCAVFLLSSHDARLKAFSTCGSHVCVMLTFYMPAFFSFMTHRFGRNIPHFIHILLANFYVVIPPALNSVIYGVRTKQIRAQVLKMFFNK

Cc1c([N+](=O)[O-])c(C)c([N+](=O)[O-])c(C(C)(C)C)c1[N+](=O)[O-]
inactive: [1] | [2] | [3] | [4] | [5] | [6] | [7] | [8] | [9]

C=CCOC(=O)Cc1ccccc1
inactive: [1] | [2] | [3] | [5] | [6] | [7] | [8] | [9]
